Results as given in the array DNA melting data of Ke et al. (doi:10.1101/2024.01.08.574731).

Experiments:
[1] = melting temperature; fluorescence melt of hairpins on a sequencing array, two-state fit, raised by 9.35 °C to match UV melts; conditions: sodium 0.088 M
Outline: (§1)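 Hairpins were imaged by Cy3 fluorescence on a sequenced MiSeq flow cell with annealed Cy3 and quencher oligos, in 50 mM Na-HEPES pH 8.0, 25 mM NaCl, in 2.5 °C steps up to 60 °C. Bootstrapped two-state fits of normalised signals gave melting temperature and folding enthalpy. Four replicates were combined by inverse variance, and fitted temperatures were raised by 9.35 °C to match UV melts.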

[2] = folding enthalpy; higher = less favourable; fluorescence melt of hairpins on a sequencing array, two-state fit; conditions: sodium 0.088 M
Outline: as §1

| Sequence | Tm [1] | folding enthalpy [2] |
| --- | --- | --- |
| GGGGTGGGAAACCGCCCC ((((.((....)).)))) | 65.9 °C | -38.1 kcal/mol |
| GGGGTTACGAAAGTACCC (((..(((....)))))) | 51.4 °C | -22.8 kcal/mol |
| GGGTAAGGAAACCTACCC (((((.(....).))))) | 42.9 °C | -30.6 kcal/mol |
| GGGTACACGAAAGTGCCC (((..(((....)))))) | 48 °C | -21.2 kcal/mol |
| GGGTACGAAAGTAAACCC ((((((....)))..))) | 47.3 °C | -28.4 kcal/mol |
| GGGTACGAAAGTACGCCC ((((((....)))..))) | 46.1 °C | -13.3 kcal/mol |
| GGGTACGAAAGTAGCCC ((((((....))).))) | 56.2 °C | -26.3 kcal/mol |
| GGGTACGAAAGTAGGCCC ((((((....)))..))) | 38.6 °C | -20.1 kcal/mol |
| GGGTACGAAAGTATCCC ((((((....))).))) | 51.8 °C | -37.3 kcal/mol |
| GGGTACGCGAAAGCGCCC (((..(((....)))))) | 47.2 °C | -16.3 kcal/mol |
| GGGTACGGAAACGTGCCC (((.(((....))).))) | 60.1 °C | -53.5 kcal/mol |
| GGGTACGGAAACGTGTCC ((..(((....)))..)) | 40.6 °C | -24.8 kcal/mol |
| GGGTAGCGAAAGCTCCCC (((.(((....))).))) | 55.1 °C | -28 kcal/mol |
| GGGTAGGAAACTACCC ((((((....)))))) | 58.8 °C | -29.6 kcal/mol |
| GGGTATACGAAAGTACCC (((..(((....)))))) | 45.6 °C | -24.4 kcal/mol |
| GGGTATCGAAAGATTCCC (((.(((....))).))) | 48.8 °C | -30.6 kcal/mol |
| GGGTATTCGAAAGAACCC (((..(((....)))))) | 34.5 °C | -22 kcal/mol |
| GGGTCAGGAAACTGATCC ((.((((....)))).)) | 51.9 °C | -38.9 kcal/mol |
| GGGTCAGGAAACTGGCCC (((.(((....))).))) | 60.4 °C | -41.8 kcal/mol |
| GGGTCAGGAAACTGGCTC (.(.(((....))).).) | 39.8 °C | -24.5 kcal/mol |
| GGGTCCCGAAAGGGCCCC (((.(((....))).))) | 67.2 °C | -17.9 kcal/mol |
| GGGTCCGAAAGGAGACCC ((((((....)))..))) | 53.1 °C | -22 kcal/mol |
| GGGTCCGAAAGGATACCC ((((((....)))..))) | 50 °C | -20.1 kcal/mol |

| Sequence | Tm [1] | folding enthalpy [2] |
| --- | --- | --- |
| GGGTCCGAAAGGATTCCC ((((((....)))..))) | 44.1 °C | -22.2 kcal/mol |
| GGGTCCGGAAACGGACTC (.(((((....))))).) | 61.3 °C | -15.2 kcal/mol |
| GGGTCCGGAAACGGATCC ((.((((....)))).)) | 59.1 °C | -38.1 kcal/mol |
| GGGTCGCGAAAGCGCCCC (((.(((....))).))) | 66.8 °C | -18.6 kcal/mol |
| GGGTCGGGAAACTGGCCC (((.(.(....).).))) | 50.6 °C | -35.8 kcal/mol |
| GGGTCTCCGAAAGGACCC (((..(((....)))))) | 51.4 °C | -26.5 kcal/mol |
| GGGTCTGGAAACAGACCC (((((((....))))))) | 68.8 °C | -36.1 kcal/mol |
| GGGTCTGGAAACAGGCCC (((.(((....))).))) | 59.8 °C | -46.8 kcal/mol |
| GGGTGACGAAAGTCCCC (((.(((....)))))) | 58.4 °C | -34.9 kcal/mol |
| GGGTGAGGAAACTCACCC (((((((....))))))) | 68.6 °C | -33.8 kcal/mol |
| GGGTGAGGAAACTCATCC ((.((((....)))).)) | 49.2 °C | -43.1 kcal/mol |
| GGGTGAGGAAACTCGTCC ((..(((....)))..)) | 34.3 °C | -28.5 kcal/mol |
| GGGTGATCGAAAGATCCC (((..(((....)))))) | 50.2 °C | -19 kcal/mol |
| GGGTGCCCGAAAGGGCCC (((..(((....)))))) | 55.5 °C | -11.6 kcal/mol |
| GGGTGCGAAAGCAATCCC ((((((....)))..))) | 50.6 °C | -21.8 kcal/mol |
| GGGTGCGAAAGCATCCC ((((((....))).))) | 65.2 °C | -18.5 kcal/mol |
| GGGTGCGAAAGCATTCCC ((((((....)))..))) | 46.9 °C | -17.4 kcal/mol |
| GGGTGGCCGAAAGGCCCC (((..(((....)))))) | 54.2 °C | -11.8 kcal/mol |
| GGGTGGCGAAAGCCCCC (((.(((....)))))) | 66.9 °C | -17.3 kcal/mol |
| GGGTGGCGAAAGCCTCCC (((.(((....))).))) | 66.2 °C | -28 kcal/mol |
| GGGTGGGAAACCACCC ((((((....)))))) | 68.2 °C | -29.6 kcal/mol |
| GGGTGTACGAAAGTACCC (((..(((....)))))) | 53.3 °C | -23.1 kcal/mol |
| GGGTGTGGAAACGCATCC ((.((.(....).)).)) | 41.3 °C | -26.3 kcal/mol |

| Sequence | Tm [1] | folding enthalpy [2] |
| --- | --- | --- |
| GGGTGTGGAAACGTACCC ((((..(....)..)))) | 45.5 °C | -28.7 kcal/mol |
| GGGTTACGAAAGTACCC (((.(((....)))))) | 54.3 °C | -31.5 kcal/mol |
| GGGTTACGAAAGTATCCC (((.(((....))).))) | 51.4 °C | -43.4 kcal/mol |
| GGGTTAGGAAACTGACCC ((((.((....)).)))) | 50 °C | -34.6 kcal/mol |
| GGGTTCGAAAGAACTCCC ((((((....)))..))) | 46.5 °C | -13.5 kcal/mol |
| GGGTTCGAAAGAAGCCCC ((((((....)))..))) | 55.3 °C | -20.9 kcal/mol |
| GGGTTTACGAAAGTACCC (((..(((....)))))) | 41.2 °C | -24.2 kcal/mol |
| GGGTTTCGAAAGAACCC (((.(((....)))))) | 51.2 °C | -38 kcal/mol |
| GGGTTTGCGAAAGCACCC (((..(((....)))))) | 47.3 °C | -18.9 kcal/mol |
| GGGTTTGGAAACAAACCC (((((((....))))))) | 66.8 °C | -39.6 kcal/mol |
| GGGTTTGGAAACAAGTCC ((..(((....)))..)) | 30.4 °C | -22.3 kcal/mol |
| GGGTTTGGAAACAGACCC ((((.((....)).)))) | 48.8 °C | -39.9 kcal/mol |
| GGGTTTGGAAACAGATCC ((.(.((....)).).)) | 29.9 °C | -13 kcal/mol |
| GGGTTTGGAAACGAACCC (((((.(....).))))) | 52.3 °C | -59.2 kcal/mol |
| GGGTTTGGAAACGAACTC (.(((.(....).))).) | 32.4 °C | -24 kcal/mol |
| GGTAAAACGAAAGTTACC (((..(((....)))))) | 37.3 °C | -19.1 kcal/mol |
| GGTAAACGAAAGTTAACC (((.(((....))).))) | 43.2 °C | -30.5 kcal/mol |
| GGTAAAGCGAAAGCTACC (((..(((....)))))) | 44.8 °C | -19 kcal/mol |
| GGTAAAGGAAACCTTACC (((((.(....).))))) | 35.5 °C | -22 kcal/mol |
| GGTAAAGGAAACTTTACC (((((((....))))))) | 52.1 °C | -47.8 kcal/mol |
| GGTAACGAAAGTTCAACC ((((((....)))..))) | 27.7 °C | -11 kcal/mol |
| GGTAACGAAAGTTGACC ((((((....))).))) | 39.2 °C | -20.6 kcal/mol |
| GGTAACGAAAGTTGTACC ((((((....)))..))) | 34.8 °C | -17.5 kcal/mol |

| Sequence | Tm [1] | folding enthalpy [2] |
| --- | --- | --- |
| GGTAACGCGAAAGCGACC (((..(((....)))))) | 40.9 °C | -14.1 kcal/mol |
| GGTAACGGAAACATTACC (((((.(....).))))) | 31.5 °C | -21.2 kcal/mol |
| GGTAACGGAAACGCTACC ((((.((....)).)))) | 43.7 °C | -29.7 kcal/mol |
| GGTAAGAAATTACC (((((....))))) | 34.3 °C | -16 kcal/mol |
| GGTAAGCGAAAGCTACC (((.(((....)))))) | 55 °C | -26.7 kcal/mol |
| GGTAAGGGAAACCTCACC (((.(((....))).))) | 34.7 °C | -21.9 kcal/mol |
| GGTAATCGAAAGATGACC (((.(((....))).))) | 47.5 °C | -33.9 kcal/mol |
| GGTAATGGAAACACTACC ((((.((....)).)))) | 30.1 °C | -15.4 kcal/mol |
| GGTACCGAAAGGTAAACC ((((((....)))..))) | 40.5 °C | -16.2 kcal/mol |
| GGTACCGAAAGGTACACC ((((((....)))..))) | 51.7 °C | -9.32 kcal/mol |
| GGTACCGAAAGGTTAACC ((((((....)))..))) | 38.6 °C | -17.3 kcal/mol |
| GGTACCGAAAGGTTCACC ((((((....)))..))) | 34.4 °C | -13.6 kcal/mol |
| GGTACCGGAAACGGCACC (((.(((....))).))) | 52.5 °C | -29.9 kcal/mol |
| GGTACGGGAAACCATACC ((((.((....)).)))) | 36.7 °C | -28.2 kcal/mol |
| GGTACGGGAAACCGCACC (((.(((....))).))) | 50.5 °C | -28.6 kcal/mol |
| GGTAGACGAAAGTCAACC (((.(((....))).))) | 51.5 °C | -26.3 kcal/mol |
| GGTAGACGAAAGTCACC (((.(((....)))))) | 50.8 °C | -23.6 kcal/mol |
| GGTAGACGAAAGTCGACC (((.(((....))).))) | 58.1 °C | -39.1 kcal/mol |
| GGTAGATCGAAAGATACC (((..(((....)))))) | 33.1 °C | -19 kcal/mol |
| GGTAGCCGAAAGGCACC (((.(((....)))))) | 57.5 °C | -18.7 kcal/mol |
| GGTAGCGAAAGCTAGACC ((((((....)))..))) | 40.1 °C | -14.3 kcal/mol |
| GGTAGCGAAAGCTCACC ((((((....))).))) | 48.2 °C | -16.8 kcal/mol |
